Assay outcomes (PubChem BioAssay)
The list is not random: actives were taken first. Their share in the collection is about 2.9%.
HTR1E agonist: activates the human 5-HT1E serotonin receptor; P28566; activation, % at 6 µM; 65,000 compounds, 0.69% hits; CHO 5-HT1E Ga15 NFAT-bla reporter, FRET; 0% DMSO wells, 100% control agonist wells;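 active = activation above a set limit, the screen-wide mean activation plus 3 SD, cut at about 8.5% in these data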;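 also: 100% = positive control agonist at 1 µM giving full maximal response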
5-HT1A blocker: antagonists of human 5-HT1a serotonin receptor. CHO 5-HT1a Ga15 NFAT-bla reporter, antagonist mode. inhibition, % at 10 µM. 62,000 compounds, 0.68% hits;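 active = inhibition above the mean of all tested compounds plus 3 SD, cut at about 43% in these data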;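 also: receptor stimulated by 5-CT agonist at 100 nM near EC80; beta-lactamase reporter measured by ratiometric fluorescence of a cleavable substrate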
S1P1 ag-PAM: activates or potentiates agonism at human S1P1 receptor | 56,000 compounds, 0.57% hits | activation, % at 9.5 µM | S1P1 CRE-bla cells, forskolin, beta-lactamase FRET, potentiator mode; S1P1 agonist co-added at EC20, 2 nM; 100% = saturating reference agonist, 0% = basal | AID 449 | P21453;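 active = activation above a cutoff set at the mean activation of all tested compounds plus 3 SD, cut at about 54% in these data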;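 also: forskolin at 4 µM as EC80 and the EC20 agonist is SEW2871; 100% = SEW2871 at its EC100 plus forskolin at EC80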
Target sequence (P21453 whole entry, looked up): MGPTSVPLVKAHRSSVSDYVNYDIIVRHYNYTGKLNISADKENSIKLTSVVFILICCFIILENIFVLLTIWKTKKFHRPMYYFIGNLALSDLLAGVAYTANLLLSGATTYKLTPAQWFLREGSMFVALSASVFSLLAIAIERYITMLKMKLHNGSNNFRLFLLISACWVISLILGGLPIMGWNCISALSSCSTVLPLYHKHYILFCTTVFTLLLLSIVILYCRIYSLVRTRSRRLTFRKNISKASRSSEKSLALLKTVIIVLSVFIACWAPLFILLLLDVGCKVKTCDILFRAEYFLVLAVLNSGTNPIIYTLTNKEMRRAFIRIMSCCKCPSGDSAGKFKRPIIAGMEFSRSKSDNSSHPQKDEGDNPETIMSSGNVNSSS
S1P3 agonist: agonists of human S1P3 receptor | Q99500 | S1P3 NFAT-BLA reporter cells, agonism, FRET ratio; relative to 1 µM S1P, basal subtracted | activation, % at 4.5 µM | 60,000 compounds, 0.1% hits | AID 373;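 active = activation above the screen-wide mean plus 3 SD, cut at about 4.5% in these data, passing the limit was not always enough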
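Material: Human S1P3 NFAT-BLA reporter CHO cells | Incubation: Overnight plating, 4 h compound 37 °C, 2 h substrate RT | Signal: FRET β-lactamase substrate fluorescence, excitation 405 nm, 460/535 nm emission ratio, background-subtracted | Compound: 4.5 µM final, single dose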
5HT1E antag: antagonists of human 5-HT1E serotonin receptor | P28566 | CHO 5-HT1E Ga15 NFAT-bla reporter, FRET, antagonist | inhibition, % at 6 µM | 65,000 compounds, 0.99% hits;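 active = inhibition above a set limit, the mean inhibition across every tested compound plus 3 SD, cut at about 29% in these data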;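 also: signal is the 460 over 535 nm emission ratio of beta-lactamase substrate; 0% = agonist plus DMSO wells and 100% = wells without agonist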
5HT1a ag: 5-HT1a (human) receptor agonism. CHO 5-HT1a Ga15 NFAT-bla reporter, FRET ratio; 0% basal, 100% maximal reference agonist. P08908. 65,000 compounds, 0.56% hits. activation, % at 10 µM. AID 567;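 active = activation above the screen-wide mean activation plus 3 SD, cut at about 19% in these data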;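 also: 0% = DMSO wells and 100% = 5-CT at EC100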
An asterisk follows results filed as active; nt = no result shown.

SMILES	HTR1E agonist	5-HT1A blocker	S1P1 ag-PAM	S1P3 agonist	5HT1E antag	5HT1a ag
Cc1nc(SCC#N)c2c(C)c(C)sc2n1	2	19	-43	0	35*	1
O=C1CCCC2=C1C(O)(C(F)(F)F)C(=O)N2Cc1ccccc1 (stereo not given)	-1	-2	-13	0	-9	0
COCCCNC(=O)CN(c1cccc(Cl)c1)S(C)(=O)=O	0	-1	-1	-2	-7	-1
COc1ccc(-c2nc(-c3ccc(Br)o3)no2)cc1OC	-1	18	82*	0	26	1
CCC(CC)c1nc2cc(OC)c(OC)cc2c(=O)o1	35*	nt	4	-2	-2	-1
COc1ccc(OC)c(NS(=O)(=O)c2ccc(N3CCCC3=O)cc2)c1	0	nt	3	-4	48*	-5
CC(C)OC(=O)CSc1nnc(-c2cccnc2)n1Cc1ccccc1	0	-1	-2	-1	-8	-1
CCCC(c1nnnn1Cc1ccco1)N1CCN(c2cc(Cl)ccc2C)CC1 (stereo not given)	0	51*	-3	-2	0	-2
COc1ccc(CCN(C)CCCC(C#N)(c2ccc(OC)c(OC)c2)C(C)C)cc1OC (stereo not given)	0	nt	-2	-2	-1	-2
O=C(COC(=O)c1ccccc1Oc1ccccc1)NC1CCS(=O)(=O)C1 (stereo not given)	0	-14	10	1	4	0
CCOC(=O)N1CCC(Nc2c(NCCN3CCN(Cc4ccccc4)CC3)c(=O)c2=O)CC1	0	0	-8	-1	7	0
Cc1ccc(-c2cc(C(F)(F)F)c(C#N)c(SCCC#N)n2)o1	6	0	nt	6	-7	34*
CCOC(=O)C1=C(C)NC(=O)NC1c1ccc2c(c1)OCO2 (stereo not given)	0	nt	-7	0	0	0
O=C(O)c1c(-c2ccccc2)c2oc3ccccc3c2[nH]c1=O	0	5	-73	-1	3	-3
O=C(CSc1ccccc1)Nc1ccccc1N1CCOCC1	-1	-3	-40	0	9	-4
CCn1c(SCC(=O)NC2CCCCC2)nc2c(c1=O)SC(C)C2 (stereo not given)	-1	8	-2	-1	-3	-1
CC(=O)NC(CCS(C)(=O)=O)C(=O)Nc1cc(Cl)ccc1Cl (stereo not given)	0	9	12	0	-5	120*
Cc1ccc2nc3c(cc(C(=O)NCc4ccccc4)c(=N)n3CCCn3ccnc3)c(=O)n2c1	3	-33	-431	4	-18	15
CCOC(=O)N1CCC(NC(=O)c2ccc(CS(=O)(=O)c3ccccc3C)o2)CC1	2	5	-10	1	-6	39*
CCCNC(=O)c1c(N)n(-c2cc(OC)cc(OC)c2)c2nc3ccccc3nc12	12*	-45	-80	2	-15	30*
O=C(Nc1ccc2c(c1)OCO2)N1CCN(S(=O)(=O)c2ccc(Cl)cc2)CC1	14*	8	-14	1	20	-3
CC1Cc2ccccc2N1S(=O)(=O)c1cccs1 (stereo not given)	0	-2	-16	-1	-2	-2
Cc1oc(-c2ccccc2)nc1Cn1cccc1C1=NC(c2ccccc2)CO1 (stereo not given)	0	32	104*	-1	4	0
Oc1c(CN2CCOCC2)cc(COCc2ccccc2)c2cccnc12	1	17	8	-1	43*	-1
CC(C)C(=O)Nc1cccc(C(=O)Nc2nccs2)c1	-1	-2	11	-2	2	-1
Cc1[nH]c(=O)[nH]c(=O)c1CSc1nnc([C@@H](NC(=O)OC(C)(C)C)C(C)C)o1	0	-9	10	0	-19	0
CN1CCN(c2nc(-c3cccnc3)nc3ccccc23)CC1	42*	10	-51	-1	-3	1
CCN(CCCNC(=O)CCNC(=O)Cn1cnc2ccccc2c1=O)c1ccccc1	0	-5	-22	-1	-2	-3
O=C(NCC1CCCO1)C1c2ccccc2C(=O)N1C1CCCCCC1 (stereo not given)	1	-1	1	-1	-4	0
